In PubChem BioAssay AID2626 (Vanderbilt High Throughput Screening Facility, 2010) one finds % of ACh max response (PAM) data, which are given here for 33 compounds.

Each structure is given as a SMILES string. Calls of active or inactive are those of the source.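 The calls were made as follows: active = response above about half the acetylcholine maximum when tested at 10 µM with a low acetylcholine dose; inactive = response below half the acetylcholine maximum.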

Chain of Muscarinic acetylcholine receptor M1 (Rattus norvegicus) (P08482 whole entry, looked up): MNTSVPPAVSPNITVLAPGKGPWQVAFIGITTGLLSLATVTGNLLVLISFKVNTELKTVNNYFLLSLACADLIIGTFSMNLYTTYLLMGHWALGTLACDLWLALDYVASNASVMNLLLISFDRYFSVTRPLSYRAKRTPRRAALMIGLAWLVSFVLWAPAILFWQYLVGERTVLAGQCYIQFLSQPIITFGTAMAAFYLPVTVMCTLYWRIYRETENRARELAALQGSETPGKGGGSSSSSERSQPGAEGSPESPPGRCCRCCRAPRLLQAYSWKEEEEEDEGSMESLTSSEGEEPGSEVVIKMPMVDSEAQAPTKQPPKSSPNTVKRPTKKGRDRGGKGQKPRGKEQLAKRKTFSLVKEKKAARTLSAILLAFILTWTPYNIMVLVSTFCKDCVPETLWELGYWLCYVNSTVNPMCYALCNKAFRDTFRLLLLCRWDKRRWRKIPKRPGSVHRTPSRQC

This test has as its target Muscarinic acetylcholine receptor M1 (Rattus norvegicus) (UniProt P08482). Briefly: enhancement of submaximal ACh response at M1 – ACh EC20, CHO cells (AID 2626). To be noted: CHO rM1 cells, calcium response with ACh EC20; at 10 µM; stronger effect = higher value. A digest of the protocol:
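Material: CHO cells with rat M1 receptor; reagent: acetylcholine near EC20; compound: one dose, 10 µM; measure: enhancement of acetylcholine response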
For `Cc1cc(NC(=O)CS(=O)(=O)c2cn(Cc3ccc(F)nc3)c3ccccc23)no1`, the % of ACh max response (PAM) is 41.2% (inactive).

Turning to `Cc1cc(NC(=O)CS(=O)(=O)c2cn(Cc3cccc(C#N)c3)c3ccccc23)no1`, the % of ACh max response (PAM) is 52.7%.

Turning to `Cc1cc(NC(=O)CS(=O)(=O)c2cn(Cc3ccc(F)c(Br)c3)c3ccccc23)no1`, the % of ACh max response (PAM) is 24% (inactive).

`O=C(O)CS(=O)(=O)c1cn(Cc2cc(Br)ccc2F)c2ccccc12`: the % of ACh max response (PAM) is 18.1% (inactive).

In the case of `Cc1cc(NC(=O)CS(=O)(=O)c2cn(Cc3ccc(F)cc3F)c3ccccc23)no1`, the % of ACh max response (PAM) was 51.6%.

With `Cc1cc(NC(=O)CS(=O)(=O)c2cn(Cc3cccc(-c4ccc(Cl)nc4)c3)c3ccccc23)no1`, the % of ACh max response (PAM) was 26.4% (inactive).

With `Cc1cc(NC(=O)CSc2cn(Cc3cccc(Br)c3)c3ccccc23)no1`, the % of ACh max response (PAM) was 26.9% (inactive).

As to `Cc1cc(NC(=O)CS(=O)(=O)c2cn(Cc3ccc(Cl)cc3)c3ccccc23)no1`, the % of ACh max response (PAM) was 30.8% (inactive).

For `Cc1cc(NC(=O)CS(=O)(=O)c2cn(Cc3cc(Br)cc(Br)c3)c3ccccc23)no1`, the % of ACh max response (PAM) was 12.7% (inactive).

Take `Cc1cc(NC(=O)CS(=O)(=O)c2cn(Cc3ccc(C(F)(F)F)cc3)c3ccccc23)no1`: the % of ACh max response (PAM) is 30.4% (inactive).

Take `Cc1cc(NC(=O)CS(=O)(=O)c2cn(Cc3ccccc3F)c3ccccc23)no1`: the % of ACh max response (PAM) is 52.9%.

Take `Cc1cc(NC(=O)CS(=O)(=O)c2cn(Cc3ccc4c(c3)OCO4)c3ccccc23)no1`: the % of ACh max response (PAM) is 35.8% (inactive).

On to `CS(=O)(=O)c1cn(Cc2ccccc2Cl)c2ccccc12`, for which the % of ACh max response (PAM) was 26.3% (inactive).

`COC(=O)CS(=O)(=O)c1cn(Cc2cc(Br)ccc2F)c2ccccc12`: the % of ACh max response (PAM) is 7.5% (inactive).

Consider `Cc1cc(NC(=O)CS(=O)c2cn(Cc3cccc(Cl)c3)c3ccccc23)no1` (stereo not drawn), for which the % of ACh max response (PAM) was 72.4%.

`Cc1cc(NC(=O)CS(=O)(=O)c2c[nH]c3ccccc23)no1`: the % of ACh max response (PAM) is 29% (inactive).

As to `Cc1cc(NC(=O)C(Cc2cccc(Cl)c2)S(=O)(=O)c2cn(Cc3cccc(Cl)c3)c3ccccc23)no1` (stereo not drawn), the % of ACh max response (PAM) was 42.1% (inactive).

Turning to `Cc1cc(NC(=O)CS(=O)(=O)c2cn(Cc3ccc(OC(F)(F)F)cc3)c3ccccc23)no1`, the % of ACh max response (PAM) is 28.7% (inactive).

As to `Cc1cc(NC(=O)CSc2c[nH]c3ccccc23)no1`, the % of ACh max response (PAM) is 28.8% (inactive).

Consider `Cc1cc(NC(=O)CS(=O)(=O)c2cn(Cc3ccc(Br)cc3F)c3ccccc23)no1`, for which the % of ACh max response (PAM) was 27.7% (inactive).

Take `Cc1cc(NC(=O)C(Cc2ccc(OC(F)(F)F)cc2)S(=O)(=O)c2cn(Cc3ccc(OC(F)(F)F)cc3)c3ccccc23)no1` (stereo not drawn): the % of ACh max response (PAM) is 28.7% (inactive).

Turning to `Cc1cc(NC(=O)CSc2cn(Cc3ccccc3Cl)c3ccccc23)no1`, the % of ACh max response (PAM) is 26.7% (inactive).

Take `Cc1cc(NC(=O)C(Cc2ccccc2F)S(=O)(=O)c2cn(Cc3ccccc3F)c3ccccc23)no1` (stereo not drawn): the % of ACh max response (PAM) was 44.5% (inactive).

Regarding `COc1ccccc1Cn1cc(S(=O)(=O)CC(=O)Nc2cc(C)on2)c2ccccc21`, the % of ACh max response (PAM) is 30.6% (inactive).

For the compound `Cc1cc(NC(=O)CS(=O)(=O)c2cn(Cc3cccc(-c4ccc(N5CCOCC5)nc4)c3)c3ccccc23)no1`, the % of ACh max response (PAM) was 18.5% (inactive).

As for `Cc1cc(NC(=O)C(C)S(=O)(=O)c2cn(Cc3cc(Br)ccc3F)c3ccccc23)no1` (stereo not drawn), the % of ACh max response (PAM) is 19.7% (inactive).

As to `Cc1cc(NC(=O)C(C)S(=O)(=O)c2cn(Cc3cc(Br)cc(Br)c3)c3ccccc23)no1` (stereo not drawn), the % of ACh max response (PAM) is 17.7% (inactive).

Consider `COc1ccc(Cn2cc(S(=O)(=O)CC(=O)Nc3cc(C)on3)c3ccccc32)cc1`, for which the % of ACh max response (PAM) is 54.8%.

Turning to `Cc1cc(NC(=O)C(Cc2ccc(F)cc2F)S(=O)(=O)c2cn(Cc3ccc(F)cc3F)c3ccccc23)no1` (stereo not drawn), the % of ACh max response (PAM) is 38.5% (inactive).

`Cc1cc(NC(=O)CS(=O)(=O)c2cn(Cc3cccc(-c4ccc(N5CCCC5)nc4)c3)c3ccccc23)no1`: the % of ACh max response (PAM) was 33.3% (inactive).

For `O=C(CS(=O)(=O)c1cn(Cc2cc(Br)ccc2F)c2ccccc12)Nc1ccccc1`, the % of ACh max response (PAM) is 13.9% (inactive).

Consider `Cc1cc(NC(=O)CS(=O)(=O)c2cn(Cc3cccc(-c4ccc(N5CCNCC5)nc4)c3)c3ccccc23)no1`, for which the % of ACh max response (PAM) was 43.6% (inactive).

Consider `Cc1cc(NC(=O)CS(=O)(=O)c2cn(Cc3cccc(-c4cnn(CC(C)C)c4)c3)c3ccccc23)no1`, for which the % of ACh max response (PAM) is 24.4% (inactive).
